ChEMBL document CHEMBL1131126, “Naamidine A is an antagonist of the epidermal growth factor receptor and an in vivo active antitumor agent” (J Med Chem, 1998)

Legend:
Assay type in all cases: functional
Mus musculus = species on record: Mus musculus; assay: Selectivity for EGF over insulin receptors
Summary of the method: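 Ratio of insulin-stimulated IC50 to EGF-stimulated IC50, both from [3H]thymidine incorporation in EGF receptor-transfected NIH3T3 cells (1 h preincubation, 16 h mitogen stimulation, 1-h label).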

A-431 [1] = assay: In vivo inhibitory activity against A431 tumor implanted in athymic mice at 50 mg/kg […]; conditions: Mus musculus
Summary of the method: (§1)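 A431 squamous carcinoma cells (EGF receptor-overexpressing) implanted under the kidney capsule of athymic mice, N = 6 per group. Dosed once daily for 5 days starting the day after implantation. Tumor size assessed 7 days after implantation; result given as % inhibition of tumor growth, with deaths counted per group.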

A-431 [2] = assay: In vivo inhibitory activity against A431 tumor implanted in athymic mice at 12.5 mg/kg […]; conditions: Mus musculus; summary of the method: as §1
A-431 [3] = assay: In vivo inhibitory activity against A431 tumor implanted in athymic mice at 3.13 mg/kg […]; conditions: Mus musculus; summary of the method: as §1
A-431 [4] = assay: In vivo inhibitory activity against A431 tumor implanted in athymic mice at 25 mg/kg […]; conditions: Mus musculus; summary of the method: as §1

Structure (SMILES) | Selectivity (Mus musculus) | inhibition in vivo at 50 mg/kg (A-431 [1]) | inhibition in vivo at 12.5 mg/kg (A-431 [2]) | inhibition in vivo at 3.13 mg/kg (A-431 [3]) | inhibition in vivo at 25 mg/kg (A-431 [4])
COc1ccc(Cc2cn(Cc3ccc(O)cc3)c(NC3=NC(=O)N(C)C3=O)n2)cc1 | 0.43 |  |  |  | 
COc1ccc(Cc2nc(NC3=NC(=O)N(C)C3=O)n(C)c2Cc2ccc(O)cc2)cc1 | 21 | 96.4% | 52% | 35% | 87.4%
COc1ccc(Cc2cn(Cc3ccc(OC)cc3)c(NC3=NC(=O)N(C)C3=O)n2)cc1 | 0.18 |  |  |  | 
